Tests used:
[1] = tested on: patients with advanced solid tumors; test: Safety; format: in vivo, human; conditions: Part B
[2] = 50-mg film-coated hot melt extrudate tablets; estimated; cited from earlier work
[3] = tested on: advanced solid tumors; test: Best overall response per RECIST version 1.1, Part A; format: in vivo, human
[4] = tested on: DNA-PK; conditions: previous studies; cited from earlier work
[5] = tested on: advanced solid tumors; test: Best overall response per RECIST version 1.1, Part FE; format: in vivo, human
[6] = tested on: patients with advanced solid tumors; test: Safety; format: in vivo, human; conditions: Part FE
[7] = healthy volunteers; cited from earlier work
[8] = tested on: advanced solid tumors; test: Disease control by baseline PD-L1 and DNA-PK immunohistochemistry; format: in vivo, human
Summary of the method: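 Immunohistochemistry on pretreatment archival tumor tissue; in Parts A and B, fresh samples were taken when no archival tissue was available. DNA-PK staining was scored as an H-score combining prevalence and staining intensity, then related to disease control.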

In the case of `COc1ccc([C@@H](O)c2cc(-c3ncnc4cc(N5CCOCC5)ccc34)c(F)cc2Cl)nn1` [Peposertib], the “Serious TEAE, peposertib related” value ([1]; 250 mg q.d., all grade) was 1 (11.1) n (%), the “Serious TEAE, radiotherapy related” value ([1]; 250 mg q.d., all grade) was 1 (11.1) n (%) and the “Serious TEAE, treatment related” value ([1]; 250 mg q.d., all grade) was 2 (22.2) n (%). For the same compound, the TEAE ([1]; 250 mg q.d., all grade) was 9 (100.0) n (%), the “TEAE, peposertib related” value ([1]; 250 mg q.d., all grade) was 5 (55.6) n (%) and the “TEAE, radiotherapy related” value ([1]; 250 mg q.d., all grade) was 5 (55.6) n (%). The “TEAE, treatment related” value ([1]; 250 mg q.d., all grade) was 8 (88.9) n (%), the “TEAEs leading to death” value ([1]; 250 mg q.d., all grade) was 0 n (%) and the “Treatment-related AE leading to death” value ([1]; 250 mg q.d., all grade) was 0 n (%). For the same compound, the IRR ([1]; 250 mg q.d., grade ≥3) was 1 (11.1) n (%), the “Immune-related AE” value ([1]; 250 mg q.d., grade ≥3) was 2 (22.2) n (%) and the “Serious TEAE” value ([1]; 250 mg q.d., grade ≥3) was 6 (66.7) n (%). The “Serious TEAE, peposertib related” value ([1]; 250 mg q.d., grade ≥3) was 1 (11.1) n (%), the “Serious TEAE, radiotherapy related” value ([1]; 250 mg q.d., grade ≥3) was 1 (11.1) n (%) and the “Serious TEAE, treatment related” value ([1]; 250 mg q.d., grade ≥3) was 2 (22.2) n (%). The TEAE ([1]; 250 mg q.d., grade ≥3) was 7 (77.8) n (%), the “TEAE, peposertib related” value ([1]; 250 mg q.d., grade ≥3) was 1 (11.1) n (%) and the “TEAE, radiotherapy related” value ([1]; 250 mg q.d., grade ≥3) was 1 (11.1) n (%). The “TEAE, treatment related” value ([1]; 250 mg q.d., grade ≥3) was 3 (33.3) n (%), the “TEAEs leading to death” value ([1]; 250 mg q.d., grade ≥3) was 0 n (%) and the “Treatment-related AE leading to death” value ([1]; 250 mg q.d., grade ≥3) was 0 n (%). For the same compound, the “Discontinuation of all study treatments due to AEs” value ([1]; all dose levels) was 6 (31.6%), the “Peposertib-related TEAE: nausea” value ([1]; all dose levels) was 5 (26.3%) and the “Peposertib-related TEAE: vomiting” value ([1]; all dose levels) was 3 (15.8%). The “Increase in bioavailability versus capsules” value [2] was 75%, the “Patients with complete response (CR) or partial response (PR)” value [3] was “no patients” and the “Best overall response of stable disease (SD) or non-CR/non-PD” value ([3]; all dose levels) was 17.2%. The DNA-PK inhibition [4] was “time- and concentration-dependent manner”, the “Best overall response of stable disease (SD) or non-CR/non-PD” value ([5]; all dose levels) was 33.3% and the “Patients with a PR” value ([5]; all patients, response at 200 mg b.i.d.) was “one of nine”. For the same compound, the “Serious TEAE: sepsis” value ([6]; 100 mg b.i.d.) was 2/4, the IRR ([6]; 100 mg b.i.d., all grade) was 1 (25.0) n (%) and the “Immune-related AE” value ([6]; 100 mg b.i.d., all grade) was 0 n (%). The “Serious TEAE” value ([6]; 100 mg b.i.d., all grade) was 2 (50.0) n (%), the “Serious TEAE, peposertib related” value ([6]; 100 mg b.i.d., all grade) was 1 (25.0) n (%) and the “Serious TEAE, treatment related” value ([6]; 100 mg b.i.d., all grade) was 1 (25.0) n (%). For the same compound, the TEAE ([6]; 100 mg b.i.d., all grade) was 4 (100.0) n (%), the “TEAE leading to death” value ([6]; 100 mg b.i.d., all grade) was 1 (25.0) n (%) and the “TEAE, peposertib related” value ([6]; 100 mg b.i.d., all grade) was 3 (75.0) n (%). The “TEAE, treatment related” value ([6]; 100 mg b.i.d., all grade) was 3 (75.0) n (%), the “Treatment-related AE leading to death” value ([6]; 100 mg b.i.d., all grade) was 0 n (%) and the IRR ([6]; 100 mg b.i.d., grade ≥3) was 0 n (%). For the same compound, the “Immune-related AE” value ([6]; 100 mg b.i.d., grade ≥3) was 0 n (%), the “Serious TEAE” value ([6]; 100 mg b.i.d., grade ≥3) was 2 (50.0) n (%) and the “Serious TEAE, peposertib related” value ([6]; 100 mg b.i.d., grade ≥3) was 1 (25.0) n (%). For the same compound, the “Serious TEAE, treatment related” value ([6]; 100 mg b.i.d., grade ≥3) was 1 (25.0) n (%), the TEAE ([6]; 100 mg b.i.d., grade ≥3) was 3 (75.0) n (%) and the “TEAE leading to death” value ([6]; 100 mg b.i.d., grade ≥3) was 1 (25.0) n (%). For the same compound, the “TEAE, peposertib related” value ([6]; 100 mg b.i.d., grade ≥3) was 1 (25.0) n (%), the “TEAE, treatment related” value ([6]; 100 mg b.i.d., grade ≥3) was 1 (25.0) n (%) and the “Treatment-related AE leading to death” value ([6]; 100 mg b.i.d., grade ≥3) was 0 n (%). For the same compound, the IRR ([6]; 200 mg b.i.d., all grade) was 1 (20.0) n (%), the “Immune-related AE” value ([6]; 200 mg b.i.d., all grade) was 2 (40.0) n (%) and the “Serious TEAE” value ([6]; 200 mg b.i.d., all grade) was 3 (60.0) n (%). For the same compound, the “Serious TEAE, peposertib related” value ([6]; 200 mg b.i.d., all grade) was 1 (20.0) n (%), the “Serious TEAE, treatment related” value ([6]; 200 mg b.i.d., all grade) was 2 (40.0) n (%) and the TEAE ([6]; 200 mg b.i.d., all grade) was 5 (100.0) n (%). For the same compound, the “TEAE leading to death” value ([6]; 200 mg b.i.d., all grade) was 1 (20.0) n (%), the “TEAE, peposertib related” value ([6]; 200 mg b.i.d., all grade) was 5 (100.0) n (%) and the “TEAE, treatment related” value ([6]; 200 mg b.i.d., all grade) was 5 (100.0) n (%). The “Treatment-related AE leading to death” value ([6]; 200 mg b.i.d., all grade) was 0 n (%), the IRR ([6]; 200 mg b.i.d., grade ≥3) was 1 (20.0) n (%) and the “Immune-related AE” value ([6]; 200 mg b.i.d., grade ≥3) was 2 (40.0) n (%). The “Serious TEAE” value ([6]; 200 mg b.i.d., grade ≥3) was 3 (60.0) n (%), the “Serious TEAE, peposertib related” value ([6]; 200 mg b.i.d., grade ≥3) was 1 (20.0) n (%) and the “Serious TEAE, treatment related” value ([6]; 200 mg b.i.d., grade ≥3) was 2 (40.0) n (%). For the same compound, the TEAE ([6]; 200 mg b.i.d., grade ≥3) was 4 (80.0) n (%), the “TEAE leading to death” value ([6]; 200 mg b.i.d., grade ≥3) was 1 (20.0) n (%) and the “TEAE, peposertib related” value ([6]; 200 mg b.i.d., grade ≥3) was 3 (60.0) n (%). The “TEAE, treatment related” value ([6]; 200 mg b.i.d., grade ≥3) was 4 (80.0) n (%), the “Treatment-related AE leading to death” value ([6]; 200 mg b.i.d., grade ≥3) was 0 n (%) and the “Discontinuation of all study treatments due to AEs” value ([6]; all dose levels) was 4 (44.4%). The “Peposertib-related TEAE: diarrhea” value ([6]; all dose levels) was 4 (44.4%), the “Peposertib-related TEAE: fatigue” value ([6]; all dose levels) was 5 (55.6%) and the Food effect [7] was “only a mild food effect”. For the same compound, the “Patients with SD among PD-L1+ tumors” value ([8]; Part A) was “two of seven”, the “Patients with SD among PD-L1− tumors” value ([8]; Part A) was “two of 17” and the “Patients with SD among PD-L1+ tumors” value ([8]; Part B) was “two of seven”. The “Patients with SD among PD-L1− tumors” value ([8]; Part B) was “three of nine” and the “Association between DNA-PK H-score and disease control” value ([8]; Parts A, B and FE) was “No association”.
